ChEMBL document CHEMBL4842315, “Discovery and mechanism of action studies of 4,6-diphenylpyrimidine-2-carbohydrazides as utrophin modulators for the treatment of Duchenne muscular dystrophy” (Eur J Med Chem, 2021)
Active and inactive are the calls of the source. The calls are words filed in the database; no cut-off is given here.

System: not listed separately
Assay: Upregulation of utrophin gene expression in mouse myoblasts expressing LUmdx and firefly luciferase assessed as activation of utrophin promoter at 0.1 to 50 uM by cell-based reporter assay relative to control
Format: functional, Myoblast
Conditions: dose 0.1-50 µM
In short: (§1)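 Immortalised myoblasts derived from the LUmdx mouse carry a utrophin promoter–firefly luciferase reporter, and promoter activation is read as luciferase signal. During screening, hits were counterscreened for firefly luciferase assay interference.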

SMILES | fold change (FC)
NNC(=O)c1nc(-c2ccccc2)cc(-c2ccccc2)n1 | 2

System: not listed separately
Assay: Upregulation of utrophin gene expression in DMD disease mouse model myoblasts expressing H2K-mdx utrnA-firefly luciferase assessed as fold increase in utrophin mRNA at 3 uM by qRT-PCR analysis relative to control
Format: functional, Myoblast
Conditions: not given

SMILES | fold change (FC)
CCS(=O)(=O)c1ccc2oc(-c3ccc4ccccc4c3)nc2c1 [EZUTROMID] | 1.7

System: not listed separately
Assay: Upregulation of utrophin gene expression in DMD disease mouse model myoblasts expressing H2K-mdx utrnA-firefly luciferase assessed as fold increase in utrophin mRNA at 30 uM by qRT-PCR analysis relative to control
Format: functional, Myoblast
Conditions: not given

SMILES | fold change (FC)
NNC(=O)c1nc(-c2ccccc2)cc(-c2ccccc2)n1 | 1.6

System: not listed separately
Assay: Apparent permeability of the compound across apical to basolateral side in human Caco-2 cells
Format: ADME, cell-based
Conditions: read-out: permeability

Papp A→B [×10⁻⁶ cm/s] | SMILES
30.7 | NNC(=O)c1nc(-c2ccccc2)cc(-c2ccccc2)n1

System: Myoblast
Assay: Upregulation of utrophin gene expression in DMD disease mouse model myoblasts expressing H2K-mdx utrnA-firefly luciferase assessed as activation of utrophin promoter by cell-based reporter assay
Format: functional, tissue-based
Conditions: not given

SMILES | Activity
NNC(=O)c1nc(-c2ccccc2)cc(-c2ccccc2)n1 | inactive

System: not listed separately
Assay: Upregulation of utrophin gene expression in mouse myoblasts expressing LUmdx and firefly luciferase assessed as activation of utrophin promoter by cell-based reporter assay
Format: functional, tissue-based, Myoblast
Conditions: Mus musculus, Myoblast; read-out: EC50
In short: as §1

SMILES | EC50 [µM]
COc1ccc(-c2cc(-c3ccc(OC)cc3)nc(C(=O)NN)n2)cc1 | 7.14
NNC(=O)c1nc(-c2ccc(C(F)(F)F)cc2)cc(-c2ccc(C(F)(F)F)cc2)n1 | > 10
C#CCOCCOc1ccc(-c2cc(-c3ccc(C4(C(F)(F)F)N=N4)cc3)nc(C(=O)NN)n2)cc1 | 20
NNC(=O)c1nc(-c2ccc(F)cc2)cc(-c2ccc(F)cc2)n1 | 12.8
NNC(=O)c1nc(-c2ccccc2F)cc(-c2ccccc2F)n1 | 11
NNC(=O)c1nc(-c2cccc(F)c2)cc(-c2cccc(F)c2)n1 | > 10

The next lines start with the values.

EC50 [µM] | SMILES
4.54 | CCCc1ccc(-c2cc(-c3ccccc3)nc(C(=O)NN)n2)cc1
9.22 | COc1cccc(-c2cc(-c3cccc(OC)c3)nc(C(=O)NN)n2)c1
8.95 | COCCOc1ccc(-c2cc(-c3ccccc3)nc(C(=O)NN)n2)cc1
2.71 | CCOc1ccc(-c2cc(-c3ccccc3)nc(C(=O)NN)n2)cc1
7.22 | NNC(=O)c1nc(-c2ccccc2)cc(-c2ccc(C3(C(F)(F)F)N=N3)cc2)n1
14.9 | C#CCOCCOc1ccc(-c2cc(-c3ccccc3)nc(C(=O)NN)n2)cc1
1.57 | NNC(=O)c1nc(-c2ccccc2)cc(-c2ccc(O)cc2)n1
4.65 | COCc1ccc(-c2cc(-c3ccccc3)nc(C(=O)NN)n2)cc1
20.5 | NNC(=O)c1nc(-c2ccccc2)cc(-c2ccccc2)n1
1.9 | NNC(=O)c1nc(-c2ccccc2)cc(-c2ccc(CO)cc2)n1
8.98 | NNC(=O)c1nc(-c2ccccc2)nc(-c2ccccc2)n1
5.62 | CCCOc1ccc(-c2cc(-c3ccccc3)nc(C(=O)NN)n2)cc1
12.7 | CC(=O)NCCOCCOc1ccc(-c2cc(-c3ccccc3)nc(C(=O)NN)n2)cc1
2.28 | COc1ccc(-c2cc(-c3ccccc3)nc(C(=O)NN)n2)cc1

Same assay, conditions: myoblast

SMILES | EC50
NNC(=O)c1nc(-c2cccc(C(F)(F)F)c2)cc(-c2cccc(C(F)(F)F)c2)n1 | Not Active
NNC(=O)c1nc(-c2ccccc2C(F)(F)F)cc(-c2ccccc2C(F)(F)F)n1 | Not Active
Cc1cc(C)nc(C(=O)NN)n1 | Not Active
NNc1nc(-c2ccccc2)cc(-c2ccccc2)n1 | Not Active
NNC(=O)c1cc(-c2ccccc2)cc(-c2ccccc2)n1 | Not Active
NNC(=O)Cc1nc(-c2ccccc2)cc(-c2ccccc2)n1 | Not Active
O=C(O)c1nc(-c2ccccc2)cc(-c2ccccc2)n1 | Not Active
NNC(=O)c1cnc(-c2ccccc2)cc1-c1ccccc1 | Not Active
NC(=O)c1nc(-c2ccccc2)cc(-c2ccccc2)n1 | Not Active
NNC(=O)c1ncccn1 | Not Active
NNC(=O)c1nc(-c2ccccc2)cc(-c2ccc(OCCOCc3ccccc3)cc2)n1 | Not Active
N/N=C/c1nc(-c2ccccc2)cc(-c2ccccc2)n1 | Not Active
C#CCOCCOc1ccc(-c2nc(C(=O)NN)nc(-c3ccc(C4(C(F)(F)F)N=N4)cc3)c2C)cc1 | Not Active

The remaining lines, values ahead:

EC50 | SMILES
Not Active | Cc1c(-c2ccccc2)nc(C(=O)NN)nc1-c1ccccc1
Not Active | COc1cc(-c2ccccc2)nc(C(=O)NN)n1
Not Active | COc1ccccc1-c1cc(-c2ccccc2OC)nc(C(=O)NN)n1
Not Active | NNC(=O)c1nc(Oc2ccccc2)cc(-c2ccccc2)n1
Not Active | CCCCOc1ccc(-c2cc(-c3ccccc3)nc(C(=O)NN)n2)cc1
Not Active | NNC(=O)c1nc(-c2ccccc2)cc(-c2ccc(Oc3ccccc3)cc2)n1
Not Active | NNC(=O)c1nc(-c2ccccc2)cc(C2CCCCC2)n1
Not Active | NNC(=O)c1cc(-c2ccccc2)nc(-c2ccccc2)n1
Not Active | O=C(NO)c1nc(-c2ccccc2)cc(-c2ccccc2)n1
Not Active | COC(=O)c1nc(-c2ccccc2)cc(-c2ccccc2)n1

System: Myoblast
Assay: Upregulation of AhR gene expression in DMD disease mouse model myoblasts expressing H2K-mdx utrnA-firefly luciferase assessed as fold increase in AhR mRNA at 30 uM by qRT-PCR analysis relative to control
Conditions: not given

fold change (FC) | SMILES
inactive | CCS(=O)(=O)c1ccc2oc(-c3ccc4ccccc4c3)nc2c1 [EZUTROMID]
